Results as given in ChEMBL document CHEMBL1146995, “Aza-retinoids as novel retinoid X receptor-specific agonists” (Bioorg Med Chem Lett, 2006).

How the values were obtained:
[1] = molecular target: T1, Retinoic acid receptor RXR-beta (Homo sapiens, UniProt P28702); assay: Transactivation of RXRbeta in CV1 cells by cotransfection assay; type: functional, cell-based, CV-1
T1 sequence (P28702 whole entry): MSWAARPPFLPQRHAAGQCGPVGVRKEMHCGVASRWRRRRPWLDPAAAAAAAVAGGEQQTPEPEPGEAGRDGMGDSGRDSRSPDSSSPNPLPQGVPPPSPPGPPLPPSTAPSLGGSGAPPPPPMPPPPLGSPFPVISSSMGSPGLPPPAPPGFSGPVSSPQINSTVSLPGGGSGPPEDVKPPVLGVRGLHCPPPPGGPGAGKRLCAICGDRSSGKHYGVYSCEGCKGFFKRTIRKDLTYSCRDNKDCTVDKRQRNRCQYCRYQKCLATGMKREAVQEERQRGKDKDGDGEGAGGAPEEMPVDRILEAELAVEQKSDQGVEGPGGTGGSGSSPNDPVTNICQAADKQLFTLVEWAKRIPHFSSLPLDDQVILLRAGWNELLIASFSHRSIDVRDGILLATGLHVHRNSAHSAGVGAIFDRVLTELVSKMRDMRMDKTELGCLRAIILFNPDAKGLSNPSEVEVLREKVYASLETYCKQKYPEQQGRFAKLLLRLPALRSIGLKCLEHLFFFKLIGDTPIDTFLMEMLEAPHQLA
Procedure, shortened: (§1)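 EC50 taken from a full dose–response curve. Retinoid activity was normalized to the response to ATRA (all-trans retinoic acid). Potency (EC50) is the retinoid concentration that gives 50% of the maximal observed response.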

[2] = molecular target: T1, Retinoic acid receptor RXR-beta; assay: Binding affinity to RXRbeta
[3] = molecular target: T2, Retinoic acid receptor RXR-alpha (Homo sapiens, UniProt P19793); assay: Binding affinity to RXRalpha
T2 sequence (P19793 whole entry): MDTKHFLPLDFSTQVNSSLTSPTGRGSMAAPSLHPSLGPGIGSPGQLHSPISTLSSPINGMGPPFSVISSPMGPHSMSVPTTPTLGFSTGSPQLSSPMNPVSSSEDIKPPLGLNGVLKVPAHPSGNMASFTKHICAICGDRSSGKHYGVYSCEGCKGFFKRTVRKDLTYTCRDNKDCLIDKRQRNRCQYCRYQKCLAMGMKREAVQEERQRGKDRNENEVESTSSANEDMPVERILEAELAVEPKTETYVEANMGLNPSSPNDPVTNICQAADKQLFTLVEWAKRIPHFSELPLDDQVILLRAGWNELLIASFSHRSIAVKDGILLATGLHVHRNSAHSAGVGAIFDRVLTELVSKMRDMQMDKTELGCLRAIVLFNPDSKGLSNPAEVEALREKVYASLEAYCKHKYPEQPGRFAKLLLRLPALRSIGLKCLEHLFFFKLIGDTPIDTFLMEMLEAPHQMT

[4] = molecular target: T2, Retinoic acid receptor RXR-alpha; assay: Transactivation of RXRalpha in CV1 cells by cotransfection assay; type: functional, cell-based, CV-1; procedure, shortened: as §1
[5] = molecular target: T3, Retinoic acid receptor RXR-gamma (Homo sapiens, UniProt P48443); assay: Binding affinity to RXRgamma
T3 sequence (P48443 whole entry): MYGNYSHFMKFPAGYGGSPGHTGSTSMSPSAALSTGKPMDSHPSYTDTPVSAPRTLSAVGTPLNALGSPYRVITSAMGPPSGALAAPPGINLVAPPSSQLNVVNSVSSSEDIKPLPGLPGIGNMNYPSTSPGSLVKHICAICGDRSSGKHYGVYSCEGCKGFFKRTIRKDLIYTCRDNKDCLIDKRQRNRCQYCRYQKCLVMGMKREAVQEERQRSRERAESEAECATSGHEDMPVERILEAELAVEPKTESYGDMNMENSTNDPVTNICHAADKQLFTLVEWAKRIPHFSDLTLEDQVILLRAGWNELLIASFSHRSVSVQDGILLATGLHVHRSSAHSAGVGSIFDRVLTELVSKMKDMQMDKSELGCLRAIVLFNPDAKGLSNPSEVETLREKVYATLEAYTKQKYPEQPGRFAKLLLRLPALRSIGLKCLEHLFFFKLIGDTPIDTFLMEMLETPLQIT

[6] = molecular target: T3, Retinoic acid receptor RXR-gamma; assay: Transactivation of RXRgamma in CV1 cells by cotransfection assay; type: functional, cell-based, CV-1; procedure, shortened: as §1

Structure (SMILES)	EC50 ([1]; read-out: EC50)	Ki ([2]; read-out: Ki)	Ki ([3]; read-out: Ki)	EC50 ([4]; read-out: EC50)	Ki ([5]; read-out: Ki)	EC50 ([6]; read-out: EC50)	EC50 ([6]; cv-1)	EC50 ([1]; cv-1)	EC50 ([4]; cv-1)	Ki [2]	Ki [3]	Ki [5]
CC(/C=C/C(=O)N(Cc1ccccc1)c1cc(C(C)(C)C)cc(C(C)(C)C)c1)=C\C(=O)O							Not Active	Not Active	Not Active	Not Active	Not Active	Not Active
CCCN(C/C=C/C(C)=C/C(=O)O)c1ccc2c(c1)C(C)(C)CCC2(C)C	206 nM	72 nM	47 nM	152 nM	110 nM	170 nM						
CCN(C/C=C/C(C)=C/C(=O)O)c1cc(C(C)(C)C)cc(C(C)(C)C)c1	235 nM	24 nM	31 nM	221 nM	35 nM	231 nM						
CC(/C=C/CN(c1cc(C(C)(C)C)cc2c1CCC2(C)C)C(C)C)=C\C(=O)O	216 nM	301 nM	67 nM	252 nM	121 nM	262 nM						
CCCCCCCCN(C/C=C/C(C)=C/C(=O)O)c1cc(C(C)(C)C)cc(C(C)(C)C)c1		126 nM	122 nM		221 nM	35 nM		Not Active	Not Active			
CCCN(C(=O)/C=C/C(C)=C/C(=O)O)c1cc(C(C)(C)C)cc(C(C)(C)C)c1	151 nM	605 nM	644 nM	1000 nM	299 nM	669 nM						
CCCN(C/C=C/C(C)=C/C(=O)O)c1cc(C(C)(C)C)cc2c1CCC2(C)C	21 nM	12 nM	8 nM	22 nM	10 nM	19 nM						
CC(/C=C/[C@H]1CCCN1c1ccc2c(c1)C(C)(C)CCC2(C)C)=C\C(=O)O	1290 nM	188 nM	103 nM		202 nM	1260 nM			Not Active			
CC(/C=C/CN(CC1CC1)c1cc(C(C)(C)C)cc2c1CCC2(C)C)=C\C(=O)O	98 nM	105 nM	63 nM	123 nM	150 nM	100 nM						
CCN(C/C=C/C(C)=C/C(=O)O)c1ccc2c(c1)C(C)(C)CCC2(C)C	239 nM	185 nM	103 nM	216 nM	162 nM	128 nM						
CC(/C=C/[C@@H]1CCCN1c1ccc2c(c1)C(C)(C)CCC2(C)C)=C\C(=O)O	161 nM	63 nM	21 nM	179 nM	100 nM	147 nM						
CCCN(C/C=C/C(C)=C/C(=O)O)c1cc(C(C)(C)C)cc(C(C)(C)C)c1	69 nM	34 nM	17 nM	99 nM	38 nM	63 nM						

The remaining lines, values ahead:

EC50 ([1]; read-out: EC50)	Ki ([2]; read-out: Ki)	Ki ([3]; read-out: Ki)	EC50 ([4]; read-out: EC50)	Ki ([5]; read-out: Ki)	EC50 ([6]; read-out: EC50)	EC50 ([6]; cv-1)	EC50 ([1]; cv-1)	EC50 ([4]; cv-1)	Ki [2]	Ki [3]	Ki [5]	Structure (SMILES)
52 nM	60 nM	21 nM	53 nM	31 nM	50 nM							CCCCN(C/C=C/C(C)=C/C(=O)O)c1cc(C(C)(C)C)cc2c1CCC2(C)C
169 nM	721 nM	257 nM	400 nM	576 nM		Not Active						CCCN(C/C=C/C(C)=C/C(=O)O)c1cc2c(cc1OC)C(C)(C)CCC2(C)C
	327 nM	254 nM		309 nM		Not Active	Not Active	Not Active				CC(C)=CCN(C/C=C/C(C)=C/C(=O)O)c1cc(C(C)(C)C)cc2c1CCC2(C)C
212 nM	161 nM	18 nM	231 nM	211 nM	223 nM							CCCN(C/C=C/C(C)=C/C(=O)O)c1cc2c(cc1C)C(C)(C)CCC2(C)C
95 nM	88 nM	37 nM	378 nM	131 nM	322 nM							CC(/C=C/CN(C)c1cc(C(C)(C)C)cc(C(C)(C)C)c1)=C\C(=O)O
		529 nM				Not Active	Not Active	Not Active	Not Active		Not Active	CC(/C=C/CNc1cc(C(C)(C)C)cc(C(C)(C)C)c1)=C\C(=O)O
	238 nM	121 nM		207 nM		Not Active	Not Active	Not Active				CC(/C=C/CN(Cc1ccccc1)c1cc(C(C)(C)C)cc(C(C)(C)C)c1)=C\C(=O)O
						Not Active	Not Active	Not Active	Not Active	Not Active	Not Active	CC(/C=C/C(=O)Nc1cc(C(C)(C)C)cc(C(C)(C)C)c1)=C\C(=O)O
117 nM	152 nM	42 nM	64 nM	99 nM	125 nM							CCN(C/C=C/C(C)=C/C(=O)O)c1cc2c(cc1C)C(C)(C)CCC2(C)C
